Reference: ChEMBL document CHEMBL5678806, “NMS-P937, an orally available, specific small-molecule polo-like kinase 1 inhibitor with antitumor activity in solid and hematologic malignancies” (Mol Cancer Ther, 2012)
Calls of active or inactive are those of the source. The calls are words filed in the database; no cut-off is given here.

Legend:
[1] = Antitumor activity against human Acute myeloid leukemic cell xenografted in nu/nu mouse assessed as increase in median survival time at 75 mg/kg, iv administered for 5 days and measured after 7 days in presence of NMS-P937 (reference value: 34 days); type: functional, Leukemia cell; settings: time 5 day
[2] = Antitumor activity against human Acute myeloid leukemic cell xenografted in nu/nu mouse assessed as increase in median survival time at 75 mg/kg, iv administered for 5 days and measured after 7 days (reference value: 34 days); type: functional, Leukemia cell; settings: time 5 day
[3] = system: HT-29; assay: Antitumor activity against human HT-29 cells xenografted in nu/nu mouse assessed as tumor growth inhibition at 45 mg/kg, iv administered for 4 days relative to control; type: functional; settings: HT-29, 96 h, time 4 day, read-out: TGI
[4] = system: A2780; assay: Induction of cell cycle arrest in human A2780 cells assessed as accumulation of cells in G2/M phase by measuring CDK1 phosphorylation on Tyr15 incubated for 24 hrs by Western blotting analysis; type: functional, cell-based; settings: dose 0.02-0.2 µmol/L
Procedure, shortened: (§1)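 A2780 ovarian carcinoma cells treated 24 h with a range of concentrations, with DMSO and nocodazole controls. 20 µg protein extract separated by SDS-PAGE and immunoblotted with chemiluminescent detection. Probed for total and phospho-Thr210 PLK1, phospho-Ser10 histone H3, phospho-Thr199 NPM and phospho-Tyr15 CDK1. Total NPM, tubulin and total CDK1 served as loading controls.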

[5] = target: Serine/threonine-protein kinase PLK1 (Homo sapiens) (UniProt P53350); assay: Inhibition of PLK1 in human A2780 cells assessed as decreased TCTP phosphorylation on Ser46 by Western blotting analysis; settings: time 1.0 hrs
Sequence of Serine/threonine-protein kinase PLK1 (Homo sapiens) (P53350 whole entry): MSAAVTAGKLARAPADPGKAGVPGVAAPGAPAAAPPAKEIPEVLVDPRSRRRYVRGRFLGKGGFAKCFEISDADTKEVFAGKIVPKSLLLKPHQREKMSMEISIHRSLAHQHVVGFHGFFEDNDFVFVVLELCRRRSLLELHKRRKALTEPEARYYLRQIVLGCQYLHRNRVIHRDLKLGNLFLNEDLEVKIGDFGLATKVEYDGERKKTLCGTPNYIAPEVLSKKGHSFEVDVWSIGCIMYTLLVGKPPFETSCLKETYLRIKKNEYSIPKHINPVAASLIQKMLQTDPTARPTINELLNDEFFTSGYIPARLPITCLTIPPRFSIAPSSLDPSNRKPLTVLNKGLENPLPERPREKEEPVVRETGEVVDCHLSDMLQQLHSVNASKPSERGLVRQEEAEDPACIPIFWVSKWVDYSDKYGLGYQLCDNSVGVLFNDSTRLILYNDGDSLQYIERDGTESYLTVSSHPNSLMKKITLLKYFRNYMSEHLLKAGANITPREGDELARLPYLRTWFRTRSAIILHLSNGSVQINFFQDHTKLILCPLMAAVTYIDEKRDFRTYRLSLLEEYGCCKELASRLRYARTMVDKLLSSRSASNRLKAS

[6] = system: A2780; assay: Induction of cell cycle arrest in human A2780 cells assessed as accumulation of cells in G2/M phase by measuring NPM phosphorylation on Thr199 incubated for 24 hrs by Western blotting analysis; type: functional, cell-based; settings: dose 0.02-0.2 µmol/L; procedure, shortened: as §1
[7] = target: Serine/threonine-protein kinase PLK1 (Homo sapiens) (UniProt P53350); assay: Inhibition of PLK1 in human A2780 cells assessed as increased Histone H3 phosphorylation on Ser10 by Western blotting analysis; type: cell-based
[8] = system: A2780; assay: Induction of cell cycle arrest in human A2780 cells assessed as accumulation of cells in G2/M phase by measuring upregulated PLK1 expression incubated for 24 hrs by Western blotting analysis; type: functional, cell-based; settings: dose 0.02-0.2 µmol/L; procedure, shortened: as §1
[9] = system: A2780; assay: Induction of cell cycle arrest in human A2780 cells assessed as accumulation of cells in G2/M phase by measuring PLK1 phosphorylation on Thr210 incubated for 24 hrs by Western blotting analysis; type: functional, cell-based; settings: dose 0.02-0.2 µmol/L; procedure, shortened: as §1
[10] = system: A2780; assay: Induction of cell cycle arrest in human A2780 cells assessed as accumulation of cells in G2/M phase by measuring Histone H3 phosphorylation on Ser10 incubated for 24 hrs by Western blotting analysis; type: functional, cell-based; settings: dose 0.02-0.2 µmol/L; procedure, shortened: as §1
[11] = target: Serine/threonine-protein kinase PLK1 (Homo sapiens) (UniProt P53350); assay: Inhibition of PLK1 in human A2780 cells assessed as increased NPM phosphorylation on Thr199 by Western blotting analysis; type: cell-based

With `CCc1c2c(nc3ccc(OC(=O)N4CCC(N5CCCCC5)CC4)cc13)-c1cc3c(c(=O)n1C2)COC(=O)[C@]3(O)CC` [IRINOTECAN] the Time [1] was 79 days, the Time [2] was 67 days and the inhibition in vivo at 45 mg/kg [3] was 64%.
For `COC(=O)Nc1nc2cc(C(=O)c3cccs3)ccc2[nH]1`, the Activity [4] was “Active”, the inhibition [5] was “Active” and the Activity [6] was “Active”. For the same compound, the inhibition [7] was “Active”, the Activity [8] was “Active” and the Activity [9] was “Active”. For the same compound, the Activity [10] was “Active” and the inhibition [11] was “Active”.
